Where “and” joins values, the source holds several entries; their conditions need not be identical. Equal values may be shown once.
Columns and labels:
Mus musculus [1] = assay: Proportion of survivors was determined on the 60th day at a dose of 158-251 mg/kg/day; assay type: functional
Summary of the method: (§1)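 Lewis lung carcinoma model in mice, groups of 10. Dosing daily on days 1-5, 1-8 or 1-10, ip or subcutaneous. Dose ranges pooled from nine independent experiments run at different levels. ILS is the percent increase in mean life span, excluding cures, over the mean of 3 or 4 untreated control groups of 10. Survivors scored at day 60.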

Mus musculus [2] = assay: Average proportion of total treated mice without palpable tumors was determined in the subcutaneous Lewis Lung Carcinoma model at a dose of 158-251 (mg/kg)/day; assay type: functional
Summary of the method: (§2)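 Sc-implanted Lewis lung carcinoma in mice, groups of 10. Agent dissolved in sterile saline and given daily on days 1-5, 1-8 or 1-10, ip or sc (0.5 mL/mouse). Each experiment had 3 or 4 untreated control groups of 10. The read-out was the average proportion of treated mice without palpable tumor on day 14, pooled over independent experiments as mean ± SE.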

Mus musculus [3] = species: Mus musculus; assay: Increase in mean life span was measured against Gardner lymphosarcoma cells; assay type: functional
Summary of the method: (§3)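 10^6 Trypan blue-excluding cells implanted ip (P815 sc) in groups of 10 mice: B6D2F1 for L5178Y and P815, BALB/c for ADJ-PC6, C3H for Gardner. Drug given ip in sterile saline, 0.5 mL/mouse, at or below the maximally tolerated dose for the schedule. ILS excludes long-term tumor-free survivors. Animals held 60 days; Student's t test against untreated controls.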

Mus musculus [4] = assay: Average proportion of total treated mice without palpable tumors was determined in the subcutaneous Lewis Lung Carcinoma model at a dose of 2400-2512 (mg/kg)/day; assay type: functional; summary of the method: as §2
Mus musculus [5] = assay: Average proportion of total treated mice without palpable tumors was determined in the subcutaneous Lewis Lung Carcinoma model at a dose of 500-600 (mg/kg)/day; assay type: functional; summary of the method: as §2
Mus musculus [6] = assay: Percent increase of mean life span of treated groups relative to the mean of the untreated control groups in the subcutaneous Lewis Lung Carcinoma model at a dose of 62-75 (mg/kg)/day; assay type: functional; summary of the method: as §1
Mus musculus [7] = species: Mus musculus; assay: Increase in mean life span was measured against colon carcinoma; assay type: functional
Mus musculus [8] = assay: Average proportion of total treated mice without palpable tumors was determined in the subcutaneous Lewis Lung Carcinoma model at a dose of 100-125 (mg/kg)/day; assay type: functional; summary of the method: as §2
Mus musculus [9] = assay: Percent increase of mean life span of treated groups relative to the mean of the untreated control groups in the subcutaneous Lewis Lung Carcinoma model at a dose of 900-1000 (mg/kg)/day; assay type: functional; summary of the method: as §1
Mus musculus [10] = assay: Ratio of mean tumor volume of treated groups to that of the mean of total untreated controls in the subcutaneous Lewis Lung Carcinoma model at a dose of 158-251 (mg/kg)/day; assay type: functional
Summary of the method: (§4)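 Mice bearing sc Lewis lung carcinoma (groups of 10) received the saline-dissolved agent daily on days 1-5, 1-8 or 1-10, ip or sc. Perpendicular tumor diameters were measured with vernier calipers on day 14, and volume was taken as 0.5 × length × width². T/C is treated mean volume over the mean of all untreated controls (3-4 groups of 10), pooled across experiments as mean ± SE.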

Mus musculus [11] = assay: Average proportion of total treated mice without palpable tumors was determined in the subcutaneous Lewis Lung Carcinoma model at a dose of 1200-1500 (mg/kg)/day; assay type: functional; summary of the method: as §2
Mus musculus [12] = species: Mus musculus; assay: Increase in mean life span was measured against EMT6 mammary carcinoma cells; assay type: functional
Summary of the method: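 EMT6 given as sc trochar implants in C3H mice, groups of 10. Drug given ip in sterile saline, 0.5 mL/mouse, at or below the maximally tolerated dose for the schedule. Mean life span excludes long-term tumor-free survivors. Animals held 60 days after implantation; Student's t test against untreated controls.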

Mus musculus [13] = species: Mus musculus; assay: Increase in mean life span was measured against colon carcinoma 26 cells; assay type: functional, Colon 26
Summary of the method: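 Colon carcinoma 26: 0.5 mL of 1% brei implanted sc or ip in groups of 10 CD2F1 mice. Drug given ip in sterile saline, 0.5 mL/mouse, at or below the maximally tolerated dose for the schedule. Mean life span excludes long-term tumor-free survivors. Animals held 60 days; Student's t test against untreated controls.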

Mus musculus [14] = species: Mus musculus; assay: Increase in mean life span was measured against M5076 ovarian tumor cells; assay type: functional
Summary of the method: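 Tumor brei, 10%, 0.5 mL, implanted sc in groups of 10 mice: CD2F1 for Nettesheim and Madison, B6D2F1 for M5076. M5076 also implanted ip with the same inoculum; Madison im at 0.2 mL. Drug given ip in saline, 0.5 mL/mouse, at or below the maximally tolerated dose. ILS excludes long-term survivors. Animals held 60 days; t test.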

Mus musculus [15] = assay: Ratio of mean tumor volume of treated groups to that of the mean of total untreated controls in the subcutaneous Lewis Lung Carcinoma model at a dose of 62-75 mg/kg/day; assay type: functional; summary of the method: as §4
Mus musculus [16] = species: Mus musculus; assay: Tumor weight inhibition against colon carcinoma 26
Mus musculus [17] = assay: Proportion of survivors was determined on the 60th day at a dose of 100-125 mg/kg/day; assay type: functional; summary of the method: as §1
Mus musculus [18] = species: Mus musculus; assay: Tumor weight inhibition against Nettesheim lung carcinoma cells
Mus musculus [19] = species: Mus musculus; assay: Tumor weight inhibition against Madison 109 lung carcinoma cells
Mus musculus [20] = species: Mus musculus; assay: Increase in mean life span was measured against L5178 Y leukemia cells; assay type: functional; summary of the method: as §3
Mus musculus [21] = species: Mus musculus; assay: Increase in mean life span was measured against B16 melanoma cells carcinoma 26; assay type: functional
Mus musculus [22] = assay: Percent increase of mean life span of treated groups relative to the mean of the untreated control groups in the subcutaneous Lewis Lung Carcinoma model at a dose of 158-251 (mg/kg)/day; assay type: functional; summary of the method: as §1
Mus musculus [23] = assay: Ratio of mean tumor volume of treated groups to that of the mean of total untreated controls in the subcutaneous Lewis Lung Carcinoma model at a dose of 100-125 (mg/kg)/day; assay type: functional; summary of the method: as §4
Mus musculus [24] = species: Mus musculus; assay: Tumor weight inhibition against P815 mastocytoma cells
Mus musculus [25] = assay: Percent increase of mean life span of treated groups relative to the mean of the untreated control groups in the subcutaneous Lewis Lung Carcinoma model at a dose of 100-125 mg/kg/day; assay type: functional; summary of the method: as §1
Mus musculus [26] = assay: Ratio of mean tumor volume of treated groups to that of the mean of total untreated controls in the subcutaneous Lewis Lung Carcinoma model at a dose of 300-400 (mg/kg)/day; assay type: functional; summary of the method: as §4
Mus musculus [27] = assay: Proportion of survivors was determined on the 60th day at a dose of 1200-1500 (mg/kg)/day; assay type: functional; summary of the method: as §1

For `CC(c1ccccc1)C1C(=O)NC(=O)C1CCC(C(N)=O)C(CCC(CC(=O)O)C(N)=O)C(=O)O.N.N` (configuration not stated), the Proportion of survivors (Mus musculus [1]) was 0.04, the Average proportion (Mus musculus [2]) was 0.14 and the ILS (Mus musculus [3]) was 4%. For the same compound, the Average proportion (Mus musculus [4]) was 0.6, the Average proportion (Mus musculus [5]) was 0.29 and the ILS (Mus musculus [6]) was 12%. For the same compound, the ILS (Mus musculus [7]) was 14%, the Average proportion (Mus musculus [8]) was 0.1 and the ILS (Mus musculus [9]) was 19%. The T/C (Mus musculus [10]) was 0.58, the Average proportion (Mus musculus [11]) was 0.48 and the ILS (Mus musculus [12]) was 13%. For the same compound, the ILS (Mus musculus [13]) was 48% and 31% and 75%, the ILS (Mus musculus [14]) was 40% and the T/C (Mus musculus [15]) was 0.59. The TWI (Mus musculus [16]) was 70, the Proportion of survivors (Mus musculus [17]) was 0.04 and the TWI (Mus musculus [18]) was 39. The TWI (Mus musculus [19]) was 67 and 78 and 50, the ILS (Mus musculus [20]) was 5% and the ILS (Mus musculus [21]) was 7%. The ILS (Mus musculus [22]) was 15%, the T/C (Mus musculus [23]) was 0.62 and the TWI (Mus musculus [24]) was 60 and 53. For the same compound, the ILS (Mus musculus [25]) was 12%, the T/C (Mus musculus [26]) was 0.4 and the Proportion of survivors (Mus musculus [27]) was 0.21.

— ChEMBL document CHEMBL1122201, “Carboxyimamidate, a low-molecular-weight polyelectrolyte with antitumor properties and low toxicity” (1982)
